27 compounds from ChEMBL document CHEMBL3045615, “Synthesis and herbicidal evaluation of novel 3-[(alpha-hydroxy-substituted)benzylidene]pyrrolidine-2,4-diones” (J Agric Food Chem, 2005) can be followed below.

The structures appear in SMILES notation.

Type in all cases: functional
In assay [1] the test system is Brassica rapa subsp. oleifera. Briefly: Herbicidal activity against Brassica rapa subsp. oleifera assessed as inhibition in green house at 1500 g/ha pre-emergence treatment measured after 15 days. To be noted: 360 h. In outline:
(§1)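 Greenhouse pot test. Two replicates per treatment. Control was the same amount of water, N,N-dimethylformamide and Tween 20. Fresh weights were taken 15 days after treatment, and percentage inhibition was calculated relative to controls.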

Assay [2] deals with Echinochloa crus-galli. Description: Herbicidal activity against Echinochloa crus-galli (barnyard grass) assessed as inhibition in green house at 375 g/ha pre-emergence treatment measured after 15 days. Conditions: 360 h. In outline: as §1
Assay [3] deals with Echinochloa crus-galli. Description: Herbicidal activity against Echinochloa crus-galli (barnyard grass) assessed as inhibition in green house at 1500 g/ha post-emergence treatment measured after 15 days. Conditions: 360 h. In outline:
as §1

In assay [4] the test system is Brassica rapa subsp. oleifera. Briefly: Herbicidal activity against Brassica rapa subsp. oleifera assessed as inhibition in green house at 1500 g/ha post-emergence treatment measured after 15 days. To be noted: 360 h. The method in brief:
as §1

The test system of assay [5] is Echinochloa crus-galli. Briefly: Herbicidal activity against Echinochloa crus-galli (barnyard grass) assessed as inhibition in green house at 750 g/ha pre-emergence treatment measured after 15 days. To be noted: 360 h. The method in brief: as §1
The test system of assay [6] is Digitaria sanguinalis. Description: Herbicidal activity against Digitaria sanguinalis (hairy crabgrass) assessed as inhibition in green house at 750 g/ha pre-emergence treatment measured after 15 days. Conditions: 360 h. In outline: as §1
Assay [7] relates to Brassica rapa subsp. oleifera. Description: Herbicidal activity against Brassica rapa subsp. oleifera assessed as inhibition of root growth at 100 ug/ml at 28 +/- 1 degC measured after 65 hr by root test. In outline:
(§2)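 Rape seeds were presoaked 4 h in distilled water. About 15 seeds were placed per 6-cm Petri plate on filter paper pre-wetted with 2 mL inhibitor solution. Plates germinated in the dark for 65 h at 28 ± 1 °C. Root length of 10 roots per plate was measured and averaged. Result expressed as percentage inhibition.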

For assay [8], the system named is Echinochloa crus-galli. Briefly: Herbicidal activity against Echinochloa crus-galli (barnyard grass) assessed as inhibition of seedling growth at 10 ug/ml at 28 +/- 1 degC measured after 65 hr by cup test.
The subject of assay [9] is Echinochloa crus-galli. Description: Herbicidal activity against Echinochloa crus-galli (barnyard grass) assessed as inhibition of seedling growth at 100 ug/ml at 28 +/- 1 degC measured after 65 hr by cup test.
Assay [10] relates to Echinochloa crus-galli. Briefly: Herbicidal activity against Echinochloa crus-galli (barnyard grass) assessed as inhibition in green house at 1500 g/ha pre-emergence treatment measured after 15 days. To be noted: 360 h. The method in brief:
as §1

For assay [11], the system named is Amaranthus retroflexus. Briefly: Herbicidal activity against Amaranthus retroflexus assessed as inhibition in green house at 1500 g/ha post-emergence treatment measured after 15 days. Conditions: 360 h. The method in brief: as §1
Assay [12] relates to Brassica rapa subsp. oleifera. Description: Herbicidal activity against Brassica rapa subsp. oleifera assessed as inhibition of root growth at 10 ug/ml at 28 +/- 1 degC measured after 65 hr by root test. In outline:
as §2

Assay [13] relates to Amaranthus retroflexus. Description: Herbicidal activity against Amaranthus retroflexus assessed as inhibition in green house at 1500 g/ha pre-emergence treatment measured after 15 days. To be noted: 360 h. In outline: as §1
Assay [14] deals with Digitaria sanguinalis. Briefly: Herbicidal activity against Digitaria sanguinalis (hairy crabgrass) assessed as inhibition in green house at 375 g/ha pre-emergence treatment measured after 15 days. Conditions: 360 h. In outline:
as §1

The term inhibition denotes the relative decrease from the control value, in per cent. Consider `COc1ccc(/C(O)=C2\C(=O)CN(C(C)C)C2=O)cc1`, for which the inhibition at 1500 g/ha in assay [1] was 0%; in the assay on Echinochloa crus-galli [3], 75%; in assay [4], 6%; in the assay on Echinochloa crus-galli [10] it was 98%; in the assay on Amaranthus retroflexus [11] it was 0%; in the assay on Amaranthus retroflexus [13] it was 11%. Also, the figures for the inhibition at 375 g/ha in the assay with Echinochloa crus-galli [2] and with Digitaria sanguinalis [14] were 20% and 38%, respectively. Further, the figures for the inhibition at 750 g/ha with Echinochloa crus-galli [5] and in the assay with Digitaria sanguinalis [6] were 92% and 54%, respectively. In addition, the inhibition at 100 µg/mL in assay [7] was determined as 71%; in the assay with Echinochloa crus-galli [9] it was 80%. For the same compound, the inhibition at 10 µg/mL with Echinochloa crus-galli [8] turned out to be 80%; in [12], 12%.
As to `Cc1ccc(/C(O)=C2\C(=O)CN(C(C)C)C2=O)cc1`, the inhibition at 1500 g/ha came out at 24% in [1]; 67% in the assay with Echinochloa crus-galli [3]; 20% in [4]; 77% in the assay on Echinochloa crus-galli [10]; 0% in the assay on Amaranthus retroflexus [11]; 11% in the assay on Amaranthus retroflexus [13]. Also, the inhibition at 750 g/ha is 22% in the assay with Echinochloa crus-galli [5] and 0% with Digitaria sanguinalis [6]. Besides, the inhibition at 100 µg/mL in [7] turned out to be 86%; in the assay with Echinochloa crus-galli [9], 78%. The inhibition at 10 µg/mL in the assay with Echinochloa crus-galli [8] was 77%; in assay [12], 8%.
Regarding `Cc1ccc(/C(O)=C2\C(=O)CN(C(C)(C)C)C2=O)cc1`, the results for the inhibition at 100 µg/mL (in [7]; in the assay on Echinochloa crus-galli [9]) were 88% and 48%, respectively. The inhibition at 10 µg/mL is 36% in the assay with Echinochloa crus-galli [8] and 14% in assay [12].
Turning to `COc1ccccc1/C(O)=C1\C(=O)CN(C(C)C)C1=O`, the inhibition at 1500 g/ha in assay [1] is 0%; in the assay with Echinochloa crus-galli [3] it was 87%; in assay [4], 21%; in the assay on Echinochloa crus-galli [10], 93%; in the assay with Amaranthus retroflexus [11] it was 0%; with Amaranthus retroflexus [13], 16%. For the same compound, the inhibition at 100 µg/mL turned out to be 59% in assay [7] and 78% with Echinochloa crus-galli [9]. For the same compound, the figures for the inhibition at 10 µg/mL (with Echinochloa crus-galli [8]; in assay [12]) were 77% and 3%, respectively.
Consider `Cc1ccc(/C(O)=C2\C(=O)CN(C(C)C)C2=O)c(C)c1`, for which the inhibition at 1500 g/ha in assay [1] amounted to 20%; with Echinochloa crus-galli [3], 66%; in [4], 16%; in the assay with Echinochloa crus-galli [10], 71%; in the assay with Amaranthus retroflexus [11] it was 0%; with Amaranthus retroflexus [13] it was 13%. In addition, the inhibition at 100 µg/mL in assay [7] was found to be 54%; in the assay with Echinochloa crus-galli [9] it was 76%. Moreover, the inhibition at 10 µg/mL worked out at 74% in the assay with Echinochloa crus-galli [8] and 10% in assay [12].
With `CC(C)N1CC(=O)/C(=C(/O)c2ccc(C(C)(C)C)cc2)C1=O`, the inhibition at 100 µg/mL in [7] worked out at 85%; with Echinochloa crus-galli [9], 44%. In addition, the inhibition at 10 µg/mL with Echinochloa crus-galli [8] was determined as 28%; in [12], 0%.
Take `CCCCCc1ccc(/C(O)=C2\C(=O)CN(C(C)C)C2=O)cc1`: the figures for the inhibition at 100 µg/mL (in assay [7]; in the assay on Echinochloa crus-galli [9]) were 29% and 12%, respectively. Moreover, the inhibition at 10 µg/mL with Echinochloa crus-galli [8] is 5.7%; in [12], 14%.
Regarding `CCCc1ccc(/C(O)=C2\C(=O)CN(C(C)C)C2=O)cc1`, the inhibition at 100 µg/mL in assay [7] is 86%; in the assay on Echinochloa crus-galli [9] it was 57%. For the same compound, the inhibition at 10 µg/mL was determined as 27% in the assay on Echinochloa crus-galli [8] and 60% in assay [12].
On to `CC(C)(C)c1ccc(/C(O)=C2\C(=O)CN(C(C)(C)C)C2=O)cc1`, for which the inhibition at 100 µg/mL in [7] came out at 79%; with Echinochloa crus-galli [9], 18%. Further, the inhibition at 10 µg/mL in the assay with Echinochloa crus-galli [8] was found to be 4%; in [12], 64%.
The like results for `CC(C)c1ccc(/C(O)=C2\C(=O)CN(C(C)(C)C)C2=O)cc1` were, in that order, 83%, 18%, 10% and 75%.
In the same order, the values of `CCCCCc1ccc(/C(O)=C2\C(=O)CN(C3CC3)C2=O)cc1` are 57%, 23%, 5% and 0%.
In the same order, the values of `COc1ccc(/C(O)=C2\C(=O)CN(C3CC3)C2=O)c(OC)c1` are 77%, 79%, 78% and 16%.
Consider `Cc1cc(C)cc(/C(O)=C2\C(=O)CN(C(C)C)C2=O)c1`, for which the inhibition at 100 µg/mL worked out at 81% in assay [7] and 42% in the assay with Echinochloa crus-galli [9]. For the same compound, the inhibition at 10 µg/mL in the assay on Echinochloa crus-galli [8] was 22%; in assay [12] it was 3%.
The like results for `Cc1cc(C)cc(/C(O)=C2\C(=O)CN(C(C)(C)C)C2=O)c1` were, in that order, 82%, 40%, 1% and 41%.
In the same order, the values of `COc1ccc(/C(O)=C2\C(=O)CN(C(C)(C)C)C2=O)cc1OC` are 70%, 59%, 0% and 58%.
In the same order, the values of `Cc1cc(C)cc(/C(O)=C2\C(=O)CN(C3CC3)C2=O)c1` are 86%, 29%, 0% and 70%.
For `COc1cc(/C(O)=C2\C(=O)CN(C3CC3)C2=O)cc(OC)c1OC`, the inhibition at 100 µg/mL was 60% in assay [7] and 26% in the assay on Echinochloa crus-galli [9]. In addition, the inhibition at 10 µg/mL with Echinochloa crus-galli [8] was found to be 4%; in assay [12], 45%.
The like results for `CCCc1ccc(/C(O)=C2\C(=O)CN(C3CC3)C2=O)cc1` were, in that order, 75%, 41%, 8% and 0%.
In the same order, the values of `COCCOCOc1cccc(/C(O)=C2\C(=O)CN(C3CC3)C2=O)c1` are 35%, 33%, 4% and 0%.
In the same order, the values of `COCCOCOc1ccc(/C(O)=C2\C(=O)CN(C3CC3)C2=O)cc1` are 51%, 12%, 0% and 19%.
As for `COc1ccc(/C(O)=C2\C(=O)CN(C(C)C)C2=O)cc1OC`, the figures for the inhibition at 100 µg/mL (in assay [7]; in the assay on Echinochloa crus-galli [9]) were 34% and 76%, respectively. Further, the inhibition at 10 µg/mL came to 68% in the assay on Echinochloa crus-galli [8] and 24% in assay [12].
The like results for `CC(C)c1ccc(/C(O)=C2\C(=O)CN(C(C)C)C2=O)cc1` were, in that order, 74%, 39%, 0% and 0%.
As for `COc1cc(/C(O)=C2\C(=O)CN(C(C)C)C2=O)cc(OC)c1OC`, the inhibition at 100 µg/mL in assay [7] came out at 69%; in the assay with Echinochloa crus-galli [9], 0%. Further, the inhibition at 10 µg/mL in the assay with Echinochloa crus-galli [8] worked out at 0%; in assay [12] it was 61%.
`COc1cc(OC)c(/C(O)=C2\C(=O)CN(C(C)C)C2=O)cc1OC`: the inhibition at 100 µg/mL in assay [7] was determined as 62%; with Echinochloa crus-galli [9] it was 64%. Besides, the inhibition at 10 µg/mL is 0% in the assay with Echinochloa crus-galli [8] and 60% in assay [12].
In the same order, the values of `COCCOCOc1ccccc1/C(O)=C1\C(=O)CN(C(C)C)C1=O` are 28%, 52%, 17% and 7%.
The like results for `COCCOCOc1cccc(/C(O)=C2\C(=O)CN(C(C)C)C2=O)c1` were, in that order, 10%, 74%, 8% and 0%.
For `COCCOCOc1ccc(/C(O)=C2\C(=O)CN(C(C)C)C2=O)cc1`, the inhibition at 100 µg/mL in assay [7] was found to be 51%; with Echinochloa crus-galli [9] it was 21%. Further, the inhibition at 10 µg/mL turned out to be 0% with Echinochloa crus-galli [8] and 19% in assay [12].
